GPR7 antagonist = blocks human GPR7 receptor signaling; P48145; GPR7-expressing cells, fluorescence antagonist assay; inhibition, % at 4.4 µM; hit rate 1.1% among 290,000; AID 1861; in the data active = inhibition above about 16%, passing the limit was not always enough;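 also: cells stimulated with the agonist NPW; 0% = agonist with vehicle and 100% = vehicle without agonist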
Target sequence (P48145 whole entry, looked up): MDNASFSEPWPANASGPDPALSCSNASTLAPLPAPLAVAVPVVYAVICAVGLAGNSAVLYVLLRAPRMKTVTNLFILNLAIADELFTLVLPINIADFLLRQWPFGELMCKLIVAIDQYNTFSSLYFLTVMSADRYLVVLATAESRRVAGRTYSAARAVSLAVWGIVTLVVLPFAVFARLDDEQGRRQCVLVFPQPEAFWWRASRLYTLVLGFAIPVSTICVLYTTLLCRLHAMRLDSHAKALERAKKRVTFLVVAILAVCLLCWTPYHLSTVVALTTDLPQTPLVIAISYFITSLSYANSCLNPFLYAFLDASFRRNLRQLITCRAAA
TAAR1 ag = agonists of human TAAR1. CHO RD-HGA16 TAAR1, Fluo-8 calcium fluorescence; vehicle wells 0%, saturating PEA agonist 100%. activation, % at 3 µM. hit rate 0.99% among 360,000. AID 624467;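 active = activation above the mean activation of all test compounds in the run plus 3 SD, cut at about 38% in these data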
Target sequence (Q96RJ0 whole entry, looked up): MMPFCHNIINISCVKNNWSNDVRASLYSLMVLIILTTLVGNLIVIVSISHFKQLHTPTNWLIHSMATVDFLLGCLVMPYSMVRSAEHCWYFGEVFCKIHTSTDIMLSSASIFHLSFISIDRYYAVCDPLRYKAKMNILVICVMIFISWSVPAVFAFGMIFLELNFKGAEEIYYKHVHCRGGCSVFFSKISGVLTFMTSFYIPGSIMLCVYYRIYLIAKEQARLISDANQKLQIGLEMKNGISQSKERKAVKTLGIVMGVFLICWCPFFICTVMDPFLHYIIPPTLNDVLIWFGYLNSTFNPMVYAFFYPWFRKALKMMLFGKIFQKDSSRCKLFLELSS
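System: CHO-derived RD-HGA16 cells with stable Gα16 and human TAAR1 / Times: 17-24 h plating, Fluo-8 75 min 37 °C, 30 min RT / Technique: calcium-sensitive Fluo-8 signal, excitation 470-495, emission 515-575 nm / Measure: % activation relative to PEA EC100 response / Benchmarks: DMSO and PEA EC100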
TAAR1 antag = antagonists of human TAAR1. Q96RJ0. CHO RD-HGA16 TAAR1, Fluo-8 calcium fluorescence, antagonist. inhibition, % at 3 µM. hit rate 1.5% among 360,000. AID 624466;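 active = inhibition above a per-plate cutoff, the mean inhibition of test compounds on that plate plus 3 SD, cut at about 49% in these data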;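 also: 0% = DMSO plus EC80 beta-PEA response and 100% = DMSO alone without agonist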
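Test system – hTAAR1-expressing CHO RD-HGA16 cells, Gα16-coupled · Also added – β-PEA at EC80 concentration, post-compound challenge · Compound – 3 µM, single point · Incubation – dye loading 75 min at 37 °C, then 30 min room temperature · Measured by – Fluo-8 intracellular calcium dye fluorescence, real-time kinetic reads · Benchmarks – vehicle and agonist controls · Replicates – singlicate, one well per test compound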
CHO parental Ca = counter-screen: ATP calcium response change in parental CHO cells; parental CHO-K1, ATP-induced calcium, Fluo-8 fluorescence; inhibition, % at 5.6 µM; hit rate 0.63% among 330,000;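 active = inhibition above that plate's mean sample inhibition plus 3 SD, cut at about 26% in these data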;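 also: 0% = ATP-challenged DMSO wells and 100% = DMSO wells without ATP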
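Assay system: parental CHO cells; Read-out basis: percent inhibition of ATP-evoked calcium rise, normalized to controls; Benchmarks: ATP and no-ATP DMSO wells; Compound dosing: single nominal dose of 5.6 µM per compound; Signal: Fluo-8 calcium dye fluorescence; Also added: ATP as calcium-mobilizing challenge; Repeats: singlicate.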
OX1R antag-1 = human HCRTR1 antagonism; inhibition, % at 5 µM; O43613; AID 434989; hit rate 0.43% among 330,000; CHO/OX1R cells, Fluo-8 calcium fluorescence, orexin A;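 active = inhibition above its plate's threshold, mean inhibition of all tested compounds on the plate plus 3 SD, cut at about 37% in these data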;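 also: 0% = orexin A challenge wells and 100% = SB-334867-A antagonist wells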
OX1R antag-2 = OX1R (human) antagonism | O43613 | OX1R-expressing cells, FRET antagonist read-out | inhibition, % at 6.6 µM | hit rate 1.8% among 330,000; in the data active = inhibition mostly above about 38%, no sharp cut-off; inactive = mostly below about 40%;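 also: 0% = agonist challenge alone and 100% = reference antagonist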
nonsel antag count = nonselective antagonism, TAAR1 counter-screen. shares compounds with TAAR1 antag. counterscreen cell line, calcium fluorescence, antagonist mode. inhibition, % at 3 µM. hit rate 77% among 2,400. AID 651780; in the data active = inhibition above about 22%;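 also: CHO-Ga16 host cells stimulated with ATP at an EC80 level; 0% = agonist EC80 plus vehicle and 100% = vehicle without agonist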
TAAR1 antag conf = confirmation of human TAAR1 antagonists; inhibition, % at 3 µM; hit rate 40% among 2,400; shares compounds with TAAR1 antag; TAAR1-expressing cells, fluorescence antagonist read-out; AID 651785; in the data active = inhibition above about 49%;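 also: CHO-Ga16 host cells challenged with agonist PEA near its EC80; 0% = agonist at EC80 plus vehicle and 100% = vehicle with no agonist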
Ga16 ag counter = counter-screen for TAAR1 antagonists: nonselective Ga16 agonists | shares compounds with TAAR1 antag | Ga16-expressing cells, calcium fluorescence, agonist counterscreen | activation, % at 3 µM | hit rate 18% among 2,400 | AID 651953; in the data active = activation above about 12%;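 also: 0% = vehicle wells and 100% = saturating stimulus response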
TAAR1 ag counter = counter-screen for human TAAR1 antagonists: TAAR1 agonists | shares compounds with TAAR1 antag | hit rate 2% among 2,400 | activation, % at 3 µM | hTAAR1 cell line, fluorescence activation, agonist mode; in the data active = activation above about 37%;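 also: CHO cells stably expressing TAAR1 with calcium dye readout; 0% = DMSO vehicle and 100% = full agonist response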
* marks the source's active call; other numbers are inactive results; . = no result given. Most compounds without a hit are left out; they make up all but 4.6% or so of the library.

SMILES	GPR7 antagonist	TAAR1 ag	TAAR1 antag	CHO parental Ca	OX1R antag-1	OX1R antag-2	nonsel antag count	TAAR1 antag conf	Ga16 ag counter	TAAR1 ag counter
O=C(Nc1ccccc1)c1cccc(N2C(=O)C3C4C=CC(C5CC45)C3C2=O)c1 (centres undefined)	-10	8	24	-30	-22	7	.	.	.	.
Cc1ccc(-c2nc(N/N=C/c3ccncc3)c3ccccc3n2)cc1	8	11	57*	-8	-20	-1	27*	44	4	1
CCOc1ccc(N2C(=O)c3cccnc3C2=O)cc1	7	15	-2	-12	-13	17	.	.	.	.
COc1ccc(S(=O)(=O)N(C)CC(=O)NCc2ccccc2)cc1OC	-10	-4	92*	-16	-18	2	-1	-4	0	0
CCn1c(SCC(=O)Nc2cc(C)on2)nnc1-c1ccc(OC)cc1	-11	2	-17	-10	-26	18	.	.	.	.
CCOc1ccccc1N(CC(=O)Nc1ccc(S(=O)(=O)N2CCOCC2)cc1)S(C)(=O)=O	-1	0	-1	-4	-11	25	.	.	.	.
Cc1ccccc1OCC(=O)NN1CCN(C)CC1	-11	6	-10	-4	-3	-4	.	.	.	.
O=C(Cn1cnc(Cl)c1Cl)c1ccccc1	-9	0	1	8	0	19	.	.	.	.
C[C@H](NC(=O)c1ncn2c1C(=O)NC[C@H]2C)C(=O)OC(C)(C)C	.	1	-16	.	.	.	.	.	.	.
CC(=O)Nc1cc(-c2ccc(C(=O)NC3CC3)cc2)cn2c(-c3cccc(C(F)(F)F)c3)cnc12	.	6	1	.	.	.	.	.	.	.
O=C(NNC(=O)c1ccc([N+](=O)[O-])cc1)c1ccc(Br)cc1	-1	1	-22	-5	2	15	.	.	.	.
Cc1onc(-c2ccccc2)c1C(=O)NCc1ccc(F)cc1	.	6	-6	-17	-16	3	.	.	.	.
CCC(C)Sc1ccc(-c2nc3cnccn3c2NC2CCCCC2)cc1 (centres undefined)	.	8	20	-30	-36	47	.	.	.	.
CC1(C)c2[nH]c3ccccc3c2C[C@H]2C(=O)N(Cc3cccc(F)c3)C(=O)N21	.	12	19	-6	-22	11	.	.	.	.
Fc1cc(F)cc(Nc2nc(Cl)nc(NC3CCCC3)n2)c1	.	16	56*	-12	6	9	17	17	1	2
O=C(c1nn(Cc2ccccc2)c(=O)c2ccccc12)N1CCN(C/C=C/c2ccccc2)CC1	-4	10	50*	-23	-18	20	18	27	3	4
CC1Cc2nc(SCC(=O)c3ccccc3)n(Cc3ccccc3)c(=O)c2S1 (centres undefined)	-1	3	20	23	-29	5	.	.	.	.
COc1cc(-c2[nH]nc3c2C(c2ccoc2)C(C#N)=C(N)O3)cc(OC)c1OC (centres undefined)	-5	27	74*	-16	-7	16	34*	57*	9	11
C=C(C)C(=O)OCC(O)COc1ccc(C(C)(C)c2ccc(OCC(O)COC(=O)C(=C)C)cc2)cc1 (centres undefined)	.	15	92*	57*	25	20	55*	70*	19*	27
Cc1ccccc1-c1nc(C(=O)NCC2CCCO2)cc2c1[nH]c1ccccc12 (centres undefined)	6	0	55*	-23	-30	14	28*	37	5	0
CCCCCCCSc1nnc(N)s1	-15	9	-35	-7	-1	36	.	.	.	.
O=c1c2[nH]c3ccccc3c2ncn1Cc1ccco1	3	11	5	-6	-9	0	.	.	.	.
O=C(Nc1cccc(NC(=O)c2ccc(-c3cccc(Br)c3)o2)c1)c1ccco1	0	16	52*	-10	11	26	25*	48	8	5
NS(=O)(=O)c1ccc(CCNC(=O)c2cc(-c3cccs3)nc3ccccc23)cc1	-14	18	65*	.	.	.	35*	57*	12*	10
CCC(C)(C)C1CCC2(CC1)NC(=O)N(CC(=O)Nc1cc(C(F)(F)F)ccc1N1CCOCC1)C2=O (centres undefined)	0	1	-17	-12	-6	18	.	.	.	.
SMILES	GPR7 antagonist	TAAR1 ag	TAAR1 antag	CHO parental Ca	OX1R antag-1	OX1R antag-2	nonsel antag count	TAAR1 antag conf	Ga16 ag counter	TAAR1 ag counter
Cc1cc(C)cc(-n2c(C)cc(/C=C3\C(=N)N4N=C(CC(C)C)SC4=NC3=O)c2C)c1	-6	8	-9	-5	-20	6	.	.	.	.
COc1ccc(Cl)cc1NC(=O)CN(C)C(=O)c1cc(-c2ccncc2)nc2ccccc12	.	19	74*	-4	-4	25	42*	53*	15*	14
CCCCNc1c(-c2ccc(OC)c(SC3CCCCC3)c2)nc2cc(C)ccn12	.	9	84*	10	-18	25	40*	49*	4	10
O=C(Cc1ccccc1F)Nc1nc(-c2ccc(F)c(F)c2)cs1	2	11	68*	-4	-10	35	24*	50*	11	14
COc1ccc(OCC(=O)NNC(=S)NC(=O)c2ccc([N+](=O)[O-])cc2)cc1	-11	2	-8	-5	-14	34	.	.	.	.
CC(C)(C)OC(=O)C[C@@H]1C/C=C\C[C@H](CC(=O)N[C@H](CO)Cc2ccccc2)C(=O)N[C@@H](Cc2ccccc2)COC1=O	.	17	59*	-31	-21	8	28*	40	5	1
